Results as given in PMC3984478 (Cancer cell, 2012).

Experiments:
OCI-Ly10 cells = assay: Growth inhibition, ATP-based luminescent assay; type: cell-based, human; conditions: 48 hr
How it was run: (§1)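 Cells received a single dose of test compound over a concentration range and proliferation was read at 48 hr by luminescent ATP quantification. Luminescence was converted to cell number using per-line standard curves built from trypan blue counts. Viability was normalised to controls and expressed as 1 − fractional viability, and GI25/GI50 were fitted. Experiments were run three times in triplicate.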

[1] = test system: nuclear c-REL in HBL-1 cells; assay: c-REL flow cytometry of whole cells or isolated nuclei; type: cell-based, human; conditions: 200 nM MI-2 or 50 µM Z-VRPR-FMK, 24 hr
How it was run: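 HBL-1 cells were exposed for 24 hr to 200 nM test compound, to 50 µM Z-VRPR-FMK as positive control, or to vehicle. c-REL was then measured by flow cytometry in whole cells and in isolated nuclei.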

HBL-1 cells [2] = assay: Growth inhibition, ATP-based luminescent assay; type: cell-based, human
How it was run: as §1

U2932 cells = assay: Growth inhibition, ATP-based luminescent assay; type: cell-based, human; conditions: 48 hr
How it was run: as §1

TMD8 cells = assay: Growth inhibition, ATP-based luminescent assay; type: cell-based, human
How it was run: as §1

[3] = test system: GCB-DLBCL cell lines (OCI-Ly7 and OCI-Ly1); assay: Growth inhibition, ATP-based luminescent assay; type: cell-based, human; conditions: 48 hr
How it was run: as §1

OCI-Ly3 cells = assay: Growth inhibition, ATP-based luminescent assay; type: cell-based, human; conditions: 48 hr
How it was run: as §1

HLY-1 cells = assay: Growth inhibition, ATP-based luminescent assay; type: cell-based, human; conditions: 48 hr
How it was run: as §1

[4] = biological target: MALT1 paracaspase domain (329–728) (Homo sapiens, UniProt Q9UDY8); assay: LC-MS covalent modification; type: binding
[5] = test system: MALT1-mediated cleavage of CYLD in HBL-1 cells; assay: MALT1 cleavage of CYLD, western blotting and densitometry; type: cell-based, human
OCI-Ly1 = assay: CFSE dilution proliferation assay; type: cell-based, human; conditions: increasing concentrations, 48, 72, and 96 hr
How it was run: (§2)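 Cells were exposed to increasing concentrations of test compound, and CFSE dilution was read by flow cytometry at 48, 72 and 96 hr. 2 × 10^4 cells were acquired per sample, and DAPI staining was used to gate viable cells for analysis.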

[6] = test system: MALT1 substrate cleavage in HBL-1 and TMD8 cell lines; assay: Cleavage of MALT1 substrates A20, BCL10, RELB, western blot with MG-132; type: cell-based, human; conditions: 2 µM, 30 min, then 5 µM MG-132 for 1 or 2 hr
How it was run: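 HBL-1 and TMD8 cells were pretreated for 30 min with 2 µM test compound or vehicle. Proteasome inhibitor MG-132 (5 µM) was then added for a further 1 or 2 hr so that cleaved substrate forms could accumulate. Western blots were probed for A20, RELB and BCL10, and cleavage products were identified by band position.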

caspase-3 = caspase-3 (Homo sapiens, UniProt P42574); assay: Caspase selectivity; type: biochemical
Sequence of caspase-3 (P42574 29-175 limits assumed, species assumed): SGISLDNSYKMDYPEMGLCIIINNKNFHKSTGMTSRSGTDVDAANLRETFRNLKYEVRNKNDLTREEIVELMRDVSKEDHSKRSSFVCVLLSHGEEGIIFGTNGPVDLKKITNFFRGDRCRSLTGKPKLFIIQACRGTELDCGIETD
Sequence of caspase-3 (P42574 176-277 limits assumed, species assumed): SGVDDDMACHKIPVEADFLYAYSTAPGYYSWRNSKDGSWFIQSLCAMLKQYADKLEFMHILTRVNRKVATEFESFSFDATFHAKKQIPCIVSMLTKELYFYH

[7] = test system: NF-κB reporter in 293T cells expressing MALT1 WT; assay: NF-κB reporter assay, PMA/ionomycin, BCL10 + MALT1 WT; type: cell-based; conditions: 2 µM pretreatment 30 min, PMA/ionomycin 2 hr
HBL-1 cells [8] = assay: Recovery of cells after a single dose; type: cell-based, human; conditions: 0.2 µM dose level
[9] = test system: Z-VRPR-FMK signature genes in HBL-1 and TMD8 cell lines; assay: Gene expression profiling, GSEA; type: cell-based, human; conditions: GI50 concentrations (HBL-1 200 nM; TMD8 500 nM), 8 hr
caspase-8 = caspase-8 (Homo sapiens, UniProt Q14790); assay: Caspase selectivity; type: biochemical
Sequence of caspase-8 (Q14790 217-374 limits assumed): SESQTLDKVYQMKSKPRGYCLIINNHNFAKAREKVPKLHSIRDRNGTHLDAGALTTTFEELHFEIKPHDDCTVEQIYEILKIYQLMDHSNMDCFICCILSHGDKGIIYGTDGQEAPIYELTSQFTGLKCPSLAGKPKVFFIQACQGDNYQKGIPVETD
Sequence of caspase-8 (Q14790 385-479 limits assumed): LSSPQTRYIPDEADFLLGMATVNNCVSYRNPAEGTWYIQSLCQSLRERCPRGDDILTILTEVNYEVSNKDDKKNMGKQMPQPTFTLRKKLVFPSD

HBL-1 and TMD8 cells = assay: Trypan blue cell number and Annexin V+ DAPI− apoptosis time course, 14 days; type: cell-based, human; conditions: treated daily at GI25 and GI50, 14 days
How it was run: (§3)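 Cell lines were dosed with test compound every 24 hr. Every 48 hr for 14 days, cells were counted by trypan blue exclusion and apoptosis was measured as Annexin V+ DAPI− by flow cytometry. Cell number is expressed as % of vehicle at each time point.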

[10] = test system: primary human GCB DLBCL cells; assay: Primary human DLBCL ex vivo viability, trypan blue; type: cell-based; conditions: 0.8 µM, 48 hr
How it was run: (§4)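 Single-cell suspensions came from lymph-node biopsies of five DLBCL patients, prepared by physical disruption and density-gradient separation. GCB versus non-GCB status was assigned by Hans-criteria IHC. Cells were cultured in RPMI with 20% FBS and antibiotics and exposed to 0.8 µM test compound (1 µM for one patient) or DMSO in quadruplicate for 48 hr. Cell number and viability were counted by trypan blue and normalised to vehicle.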

caspase-3/7 activity = assay: Cell-based caspase-3/7 activity and apoptosis inhibition; conditions: at concentrations that suppress MALT1
HBL-1 cells [11] = assay: Intracellular concentration by LC-MS; type: in vitro ADME, human
How it was run: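 HBL-1 cells were exposed to 0.02, 0.2 or 2 µM test compound for 2 hr, washed three times, and intracellular compound was quantified by LC-MS. For free-drug kinetics, cells at 0.2 µM were sampled at 30 min and at 2, 6, 12, 24 and 48 hr.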

HBL-1 xenografts = assay: HBL-1 xenograft in NOD-SCID mice; type: in vivo; conditions: IP 25 mg/kg/day, 14 injections
How it was run: (§5)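 Eight-week-old male NOD-SCID (NOD.CB17-Prkdcscid/J) mice received 10^7 low-passage cells subcutaneously in 50% Matrigel in the right flank. At an average tumour size of 120 mm3, mice were randomised to test compound 25 mg/kg/day IP or vehicle (5% DMSO) for 14 consecutive days and sacrificed 24 hr after the 14th injection. Caliper volume, (smallest diameter² × largest)/2, was taken three times weekly. Ki-67 IHC was counted per high-power field.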

HBL-1 cells [12] = assay: BrdU incorporation-DAPI cell cycle; type: cell-based, human; conditions: 24 and 48 hr
How it was run: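 HBL-1 cells were treated with test compound for 24 and 48 hr, then pulse-labelled with BrdU and co-stained with DAPI. Cell-cycle phases (S, G1-0, sub-G0) were read by flow cytometry. Data are mean ± SD of two independent experiments.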

OCI-Ly1 xenografts = assay: OCI-Ly1 xenograft in NOD-SCID mice; type: in vivo; conditions: IP 25 mg/kg/day, 14 injections
How it was run: as §5

[13] = test system: ABC-DLBCL cell lines HBL-1 and TMD8, GCB-DLBCL cell line OCI-Ly1; design: species or system human; conditions: 48 hr, cell-based assays
How it was run: as §1

[14] = test system: primary human non-GCB DLBCL cells; assay: Primary human DLBCL ex vivo viability, trypan blue; type: cell-based; conditions: 0.8 µM, 48 hr
How it was run: as §4

[15] = test system: NF-κB reporter activity in HBL-1 cells; assay: NF-κB reporter assay in HBL-1; type: cell-based, human; conditions: 200 nM
How it was run: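 NF-κB luciferase reporter in HBL-1 cells treated with 200 nM test compound, 50 µM Z-VRPR-FMK or vehicle for 8 and 24 hr. Activity is given as % of vehicle, normalised to an internal control. Statistics used ANOVA with Bonferroni post-test.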

OCI-Ly1 cells = assay: Trypan blue cell number and Annexin V+ DAPI− apoptosis time course, 14 days; type: cell-based, human; conditions: treated daily at the doses used for TMD8, 14 days
How it was run: as §3

[16] = test system: HBL-1, TMD8, and OCI-Ly10; assay: CFSE dilution proliferation assay; type: cell-based, human; conditions: increasing concentrations, 48, 72, and 96 hr
How it was run: as §2

TMD8 xenografts = assay: TMD8 xenograft in NOD-SCID mice; type: in vivo; conditions: IP 25 mg/kg/day, 14 injections
How it was run: as §5

[17] = biological target: LZ-MALT1 (recombinant MALT1 (340–789) fused with a leucine zipper dimerization motif) (Homo sapiens, UniProt Q9UDY8); assay: LZ-MALT1 fluorescence activity assay; type: biochemical; conditions: preincubation with compound before Ac-LRSR-AMC
How it was run: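 Recombinant MALT1 (340–789) fused to a leucine zipper dimerization motif was preincubated with test compound (0–25 µM) for 5–90 min. Ac-LRSR-AMC substrate was then added, and AMC release was read by fluorescence at 360 nm excitation and 465 nm emission. Percent inhibition was normalized and plotted against preincubation time.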

[18] = test system: ABC-DLBCL cell lines HBL-1 and TMD8; assay: Caspase-3/7 cleavage assay; type: cell-based, human
How it was run: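 Caspase-3/7 cleavage assay run within 48 hr of exposure to increasing concentrations of test compound.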

[19] = test system: nuclear c-REL and p65 in HBL-1 and TMD8 cells; assay: Western blots for c-REL and p65 in nuclear extracts; type: cell-based, human; conditions: 24 hr, 200 nM for HBL-1 and 500 nM for TMD8
How it was run: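 Nuclear extracts were prepared from HBL-1 cells (200 nM test compound) and TMD8 cells (500 nM) after 24 hr treatment and immunoblotted for c-REL and p65.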

[20] = biological target: MALT1 active site mutant C464A (Homo sapiens, UniProt Q9UDY8, C464A); assay: LC-MS covalent modification, mutant; type: binding
caspase-9 = caspase-9 (Homo sapiens, UniProt P55211); assay: Caspase selectivity; type: biochemical
Sequence of caspase-9 (P55211 whole entry, species assumed): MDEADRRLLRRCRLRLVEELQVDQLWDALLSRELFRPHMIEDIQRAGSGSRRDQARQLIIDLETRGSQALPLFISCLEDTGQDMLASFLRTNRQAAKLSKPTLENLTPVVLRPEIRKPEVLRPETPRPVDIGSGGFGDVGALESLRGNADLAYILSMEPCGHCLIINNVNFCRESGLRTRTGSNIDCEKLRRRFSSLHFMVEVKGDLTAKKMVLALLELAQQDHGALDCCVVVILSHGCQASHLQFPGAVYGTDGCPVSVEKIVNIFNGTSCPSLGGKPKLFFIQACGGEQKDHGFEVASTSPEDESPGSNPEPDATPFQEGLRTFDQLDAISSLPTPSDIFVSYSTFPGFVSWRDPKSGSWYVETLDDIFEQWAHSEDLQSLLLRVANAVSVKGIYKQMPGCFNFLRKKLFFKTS

[21] = test system: NF-κB reporter in 293T cells expressing MALT1 C464A; assay: NF-κB reporter assay, PMA/ionomycin, BCL10 + MALT1 C464A; type: cell-based; conditions: 2 µM pretreatment 30 min, PMA/ionomycin 2 hr
C57BL/6 mice = assay: Toxicity in mice; type: in vivo
[22] = biological target: paracaspase domain of MALT1 (residues 329–728) (Homo sapiens, UniProt Q9UDY8); assay: HSQC NMR binding

## Z-VRPR-FMK [reference compound]
OCI-Ly10 cells; 50 µM
  response of proliferation: inhibition of proliferation
[1]
  nuclear c-REL (flow cytometry): reduced nuclear c-REL to a similar extent
HBL-1 cells [2]; 50 µM, 48 hr
  response of proliferation: inhibition of proliferation
U2932 cells; 50 µM
  response of proliferation: relatively little response
TMD8 cells; 50 µM, 48 hr
  response of proliferation: inhibition of proliferation
[3]; 50 µM
  response of proliferation: did not respond
OCI-Ly3 cells; 50 µM
  response of proliferation: inhibition of proliferation
HLY-1 cells; 50 µM
  response of proliferation: relatively little response

## COCCOc1nc(-c2ccc(Cl)c(Cl)c2)n(-c2ccc(NC(=O)CCl)cc2)n1 [MI-2]
[4]
  covalent binding by LC-MS: can bind covalently to MALT1
[5]; HBL-1, 5 µM for 8 hr, Z-VRPR-FMK 50 µM positive control
  inhibition of MALT1 cleavage of CYLD: most potent compound
[5]; HBL-1, increasing concentrations, 24 hr
  MALT1-mediated cleavage of CYLD: dose-dependent decrease in MALT1-mediated cleavage
OCI-Ly10 cells; OCI-Ly10, single dose
  GI50: 0.4 µM
OCI-Ly1
  proliferation (CFSE dilution): did not affect OCI-Ly1
[6]
  cleavage of A20, BCL10, and RELB: diminished the abundance of cleaved forms and/or increased the abundance of full-length proteins
caspase-3
  activity against caspase-3: little activity
[7]
  NF-κB induction by PMA/ionomycin: significantly inhibited NF-κB induction
HBL-1 cells [8]
  recovery of cells: only started to become evident after 48 hr
[9]
  enrichment of Z-VRPR-FMK signature (GSEA): significantly enriched among genes downregulated after MI-2 treatment
caspase-8
  activity against caspase-8: little activity
HBL-1 and TMD8 cells
  cell number and apoptosis: profoundly suppressed
[10]
  response of primary cases (cell number and viability): none of the GCBs did
caspase-3/7 activity
  inhibition of caspase-3/7 activity or apoptosis in cell-based assays: did not inhibit
HBL-1 cells [11]; HBL-1, 0.2 µM, 2 hr
  intracellular concentration: 5 µM
HBL-1 cells [11]; HBL-1, 0.2 µM, by 12 hr
  free intracellular drug: virtually no detectable free MI-2
HBL-1 cells [11]; HBL-1 exposed to 0.02, 0.2, or 2 µM for 2 hr, washed three times
  increase in intracellular concentration: 18- to 30 fold
HBL-1 xenografts
  apoptotic cells (TUNEL) relative to vehicle: significant increase in apoptotic cells
  c-REL nuclear protein in tumor sections: reduced c-REL nuclear protein
  proliferation (Ki-67 staining) compared to vehicle: significant decrease in proliferation
  tumor growth versus vehicle: profoundly suppressed the growth
HBL-1 cells [12]
  cell cycle (BrdU-DAPI): dose-dependent decrease in S phase
OCI-Ly1 xenografts
  apoptotic cells (TUNEL) relative to vehicle: not in OCI-Ly1 xenografts
  proliferation (Ki-67 staining) compared to vehicle: no difference
  tumor growth versus vehicle: no effect on the growth
[1]
  nuclear c-REL (flow cytometry): reduced nuclear c-REL to a similar extent
[13]
  25% growth-inhibitory concentration (GI25): high-nanomolar range
HBL-1 cells [2]; HBL-1
  GI50: 0.2 µM
[14]
  response of primary cases (cell number and viability): two of the non-GCB cases responded
[15]; 8 hr
  reduction in NF-κB reporter activity: 20%
[15]; 24 hr
  reduction in NF-κB reporter activity: 50%
OCI-Ly1 cells
  cell number and apoptosis: no effect on OCI-Ly1 cells
U2932 cells; U2932, single dose
  growth inhibition: resistant
[16]
  proliferation (CFSE dilution): substantially inhibited proliferation
TMD8 cells; TMD8
  GI50: 0.5 µM
TMD8 xenografts
  apoptotic cells (TUNEL) relative to vehicle: significant increase in apoptotic cells
  proliferation (Ki-67 staining) compared to vehicle: significant decrease in proliferation
  tumor growth versus vehicle: profoundly suppressed the growth
[3]; two GCB-DLBCL cell lines, single dose
  growth inhibition: resistant
[17]
  inhibition reached: ~100%
OCI-Ly3 cells; OCI-Ly3, single dose
  GI50: 0.4 µM
[18]
  apoptosis (caspase-3/7 cleavage): dose-dependent apoptosis within 48 hr
[19]
  nuclear c-REL (western blot): clear reduction of nuclear c-REL
  nuclear p65 levels (western blot): did not affect p65 levels
[20]
  covalent binding by LC-MS: markedly reduced covalent binding
HLY-1 cells; HLY-1, single dose
  growth inhibition: resistant
caspase-9
  activity against caspase-9: little activity
[21]
  NF-κB induction by PMA/ionomycin: did not significantly affect
C57BL/6 mice; daily IP 25 mg/kg over 14 days
  Complete peripheral blood counts, biochemistry, and liver function tests: normal
C57BL/6 mice; daily IP, increasing doses 0.05 to 25 mg/kg over 10 days, cumulative 51.1 mg/kg
  toxicity 1: physical indicators of sickness: no evidence of lethargy, weight loss
[22]
  binding by HSQC NMR: robust interaction
